Active and inactive are the calls of the source. No cut-off for these calls is given here.
Assays:
[1] = tested on: Rattus norvegicus; experiment: Cardiac protection in Wistar rat assessed as decrease in infarct size at 5 ug/min/kg for 13 hrs prolonged treatment terminated 3 hrs before ischemia; type: functional; parameters: scale not given: the % may be the effect or the level left
[2] = tested on: BL21; experiment: Activation of human recombinant ALDH2*2 E487K mutant expressed Escherichia coli BL21 cells at 10 uM relative to control
[3] = target: T1, Aldehyde dehydrogenase, mitochondrial (Homo sapiens) (UniProt P05091); experiment: Activation of wild type human recombinant ALDH2*1 expressed Escherichia coli BL21 cells at 10 uM relative to control
T1 sequence (whole entry): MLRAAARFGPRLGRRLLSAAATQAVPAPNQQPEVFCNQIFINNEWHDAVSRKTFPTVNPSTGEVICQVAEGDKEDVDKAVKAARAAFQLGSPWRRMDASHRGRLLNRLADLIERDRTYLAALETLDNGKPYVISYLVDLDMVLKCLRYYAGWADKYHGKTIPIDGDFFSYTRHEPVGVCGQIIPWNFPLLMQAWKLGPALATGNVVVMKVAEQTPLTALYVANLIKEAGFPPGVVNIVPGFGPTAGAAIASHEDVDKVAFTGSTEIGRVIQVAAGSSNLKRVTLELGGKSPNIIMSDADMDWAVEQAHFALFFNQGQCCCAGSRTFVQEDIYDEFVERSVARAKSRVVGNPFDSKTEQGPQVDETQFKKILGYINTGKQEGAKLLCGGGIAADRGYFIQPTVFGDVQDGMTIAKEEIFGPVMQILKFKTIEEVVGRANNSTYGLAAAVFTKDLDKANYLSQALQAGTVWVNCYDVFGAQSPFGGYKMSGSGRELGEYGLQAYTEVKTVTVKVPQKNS

[4] = tested on: Rattus norvegicus; experiment: Reduction of cardiac damage in acute myocardial infarction Wistar rat model assessed as decrease in myocardial infarction at 8.5 mg/kg treated 5 mins before ischemia by TTC staining; type: functional, Myocardium; parameters: scale not given: the % may be the effect or the level left
Summary of the method: (§1)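 In vivo: 8.5 mg/kg injected into left ventricle five minutes before ischemia; 35 min ischemia then 60 min reperfusion; infarct size of left ventricular free wall expressed as percent, n=7.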

[5] = tested on: Rattus norvegicus; experiment: Toxicity in Wistar rat assessed as histopathology at 6 mg/kg/day for 1 week; type: organism-based; conditions: in vivo, 168 h
[6] = tested on: Rattus norvegicus; experiment: Toxicity in Wistar rat assessed as blood parameters at 6 mg/kg/day for 1 week; type: organism-based; conditions: in vivo, 168 h
[7] = tested on: Rattus norvegicus; experiment: Induction of cell-stress in Wistar rat heart assessed as JNK activation at 8.5 mg/kg after 5 mind by Western blot analysis; type: functional, organism-based; parameters: dose 8.5 mg/kg
[8] = tested on: Rattus norvegicus; experiment: Induction of cell-stress in Wistar rat heart assessed as JNK activation at 8.5 mg/kg after ischemia followed by reperfusion by occluding left anterior descending coronary artery ligation for 35 mins by Western blot analysis; type: functional, organism-based; parameters: dose 8.5 mg/kg
Summary of the method: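 In vivo rat model: 8.5 mg/kg given into the left ventricle five minutes before 35 min ischemia, followed by 60 min reperfusion.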

[9] = target: T1, Aldehyde dehydrogenase, mitochondrial (Homo sapiens); experiment: Activation of human ALDH2 assessed as phosphorylated enzyme at 20 uM in absence of rat PKCepsilon by spectrophotometry
[10] = target: T1, Aldehyde dehydrogenase, mitochondrial (Homo sapiens); experiment: Activation of human ALDH2 assessed as phosphorylated enzyme at 20 uM in presence of rat PKCepsilon by spectrophotometry
[11] = Effect on alcohol dehydrogenase 1 activity at 100 uM
[12] = target: T2, Aldehyde dehydrogenase 1A1 (Homo sapiens) (UniProt P00352); experiment: Effect on human recombinant his-tagged cytosolic ALDH1A1 activity expressed in Escherichia coli BL21 cells at 100 uM
T2 sequence (whole entry): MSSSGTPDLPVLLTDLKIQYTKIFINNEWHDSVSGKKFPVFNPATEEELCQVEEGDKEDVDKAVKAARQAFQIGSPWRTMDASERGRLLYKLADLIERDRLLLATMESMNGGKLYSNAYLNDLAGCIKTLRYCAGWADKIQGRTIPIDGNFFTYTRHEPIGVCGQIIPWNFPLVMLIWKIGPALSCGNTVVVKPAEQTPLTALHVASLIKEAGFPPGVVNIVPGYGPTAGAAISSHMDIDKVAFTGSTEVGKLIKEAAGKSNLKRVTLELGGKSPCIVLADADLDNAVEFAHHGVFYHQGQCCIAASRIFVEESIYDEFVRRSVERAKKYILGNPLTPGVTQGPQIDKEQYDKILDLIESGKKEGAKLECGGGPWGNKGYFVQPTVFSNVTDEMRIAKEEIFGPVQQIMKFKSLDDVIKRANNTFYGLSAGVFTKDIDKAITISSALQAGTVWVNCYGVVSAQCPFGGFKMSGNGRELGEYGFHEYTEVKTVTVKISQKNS

[13] = target: T3, Aldehyde dehydrogenase X, mitochondrial (Homo sapiens) (UniProt P30837); experiment: Effect on human recombinant his-tagged mitochondrial ALDH5 activity expressed in Escherichia coli BL21 cells at 100 uM
T3 sequence (whole entry): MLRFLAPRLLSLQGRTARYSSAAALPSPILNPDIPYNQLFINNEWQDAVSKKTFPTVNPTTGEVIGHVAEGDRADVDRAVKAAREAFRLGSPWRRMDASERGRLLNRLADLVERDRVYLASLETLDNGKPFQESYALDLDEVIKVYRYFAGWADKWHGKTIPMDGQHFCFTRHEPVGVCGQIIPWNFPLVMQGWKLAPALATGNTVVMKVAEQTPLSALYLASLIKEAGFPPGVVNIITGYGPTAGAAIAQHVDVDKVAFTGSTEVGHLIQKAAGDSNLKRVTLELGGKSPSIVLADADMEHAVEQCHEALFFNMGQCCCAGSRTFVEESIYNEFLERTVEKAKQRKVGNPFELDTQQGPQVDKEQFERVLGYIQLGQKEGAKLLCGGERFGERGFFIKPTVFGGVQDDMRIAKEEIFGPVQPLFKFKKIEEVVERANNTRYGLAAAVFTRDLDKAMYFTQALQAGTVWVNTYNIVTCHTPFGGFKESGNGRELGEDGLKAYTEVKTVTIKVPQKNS

[14] = tested on: BL21; experiment: Increase in human recombinant ALDH2*2 E487K mutant activity expressed in Escherichia coli BL21 cells
Summary of the method: (§2)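 Recombinant human ALDH2 proteins (wild type, heterozygous and homozygous mutant forms), 20μg each, assayed for enzymatic activity with 100 μM activator present; activity expressed as percent of untreated control; n=3.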

[15] = tested on: BL21; experiment: Increase in human recombinant ALDH2*1/*2 E487K mutant heterotetramer activity expressed in Escherichia coli BL21 cells using wild type and mutant allele; summary of the method: as §2
[16] = target: T1, Aldehyde dehydrogenase, mitochondrial (Homo sapiens); experiment: Increase in wild type human recombinant ALDH2*1/*1 homotetramer activity expressed in Escherichia coli BL21 cells using wild type allele relative to basal activity; summary of the method: as §2
[17] = tested on: Heart; experiment: Ex vivo cardiac protection in Langendorff perfused Wistar rat heart assessed decrease in myocardial infarct size at 20 uM treated […] ischemia followed by 60 mins reperfusion by TTC staining; type: functional; parameters: scale not given: the % may be the effect or the level left
Summary of the method: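 Langendorff-perfused rat hearts pretreated 10 min with 20 μM drug or vehicle, then 35 min ischemia and 60 min reperfusion. Infarct size assessed by TTC staining of cross-sectional slices; n=7 hearts per group.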

[18] = tested on: Heart; experiment: Ex vivo cardiac protection in Langendorff perfused Wistar rat heart assessed decrease of CPK release at 20 uM treated 35 mins before ischemia followed by 60 mins reperfusion; type: functional; parameters: scale not given: the % may be the effect or the level left
[19] = tested on: Rattus norvegicus; experiment: Reduction of cardiac damage in acute myocardial infarction Wistar rat model assessed as decrease in infarct size at 8.5 mg/kg treated before left anterior descending coronary artery ligation measured after 35 mins of ischemia followed by 60 mins reperfusion by TTC staining; type: functional, Myocardium; parameters: scale not given: the % may be the effect or the level left; summary of the method: as §1
[20] = target: T4, Aldehyde dehydrogenase, mitochondrial (Rattus norvegicus) (UniProt P11884); experiment: Induction of ALDH2 activity in langendorff perfused ischemic Wistar rat heart homogenate assessed as NADH level in per mg of protein at 1 uM after 10 mins by spectrophotometry; type: tissue-based
T4 sequence (whole entry): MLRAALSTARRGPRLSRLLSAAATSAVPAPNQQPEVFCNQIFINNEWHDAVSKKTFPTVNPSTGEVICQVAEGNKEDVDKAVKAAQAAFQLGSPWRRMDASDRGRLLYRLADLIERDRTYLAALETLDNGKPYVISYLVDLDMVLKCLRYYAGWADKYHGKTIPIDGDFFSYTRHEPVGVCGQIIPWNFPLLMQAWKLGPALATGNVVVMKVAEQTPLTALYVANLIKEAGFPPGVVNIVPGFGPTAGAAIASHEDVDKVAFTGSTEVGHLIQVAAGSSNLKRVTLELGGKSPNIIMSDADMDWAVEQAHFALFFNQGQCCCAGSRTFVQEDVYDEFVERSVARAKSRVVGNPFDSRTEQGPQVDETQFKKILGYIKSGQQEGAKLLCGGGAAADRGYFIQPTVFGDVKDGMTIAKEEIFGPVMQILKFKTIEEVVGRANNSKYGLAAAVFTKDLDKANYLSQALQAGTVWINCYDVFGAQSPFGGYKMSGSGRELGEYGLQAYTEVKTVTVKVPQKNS
Summary of the method: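 Rat hearts on a Langendorff apparatus perfused with oxygenated Krebs-Henseleit buffer containing 1μM εPKC agonist peptide for 10 min, then subjected to ischemia; ALDH activity measured in heart homogenates.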

[21] = tested on: Heart; experiment: Cardiac protection in Langendorff perfused ischemic Wistar rat heart assessed as reduction of infarct size at 1 uM for 10 mins by TTC staining; type: functional; parameters: scale not given: the % may be the effect or the level left

O=[N+]([O-])OCC(CO[N+](=O)[O-])O[N+](=O)[O-] [NITROGLYCERIN]
Activity [1]: 33%

O=C(NCc1ccc2c(c1)OCO2)c1c(F)cccc1F
Activity [2]: 330%
Activity [3]: 41%

O=C(NCc1ccc2c(c1)OCO2)c1c(Cl)cccc1Cl
Activity [4]: 60%
Activity [5]: Non-toxic
Activity [6]: Non-toxic
Activity [7]: inactive
Activity [8]: inactive
Activity [9]: 90%
Activity [10]: 100%
Activity [11]: inactive
Activity [12]: inactive
Activity [13]: inactive
fold change (FC) [14]: 11
fold change (FC) [15]: 2.2
fold change (FC) [16]: 2.1
Activity [2]: 900%
Activity [3]: 65%
Activity [17]: 26%
Activity [18]: 24%
Activity [19]: 43%

O=C(NCc1ccc2c(c1)OCO2)c1ccccc1Br
Activity [2]: 550%
Activity [3]: 56%

H-HDAPIGYD-OH
Activity [20]: 3.2 µmol/min
Activity [21]: 23%

From ChEMBL document CHEMBL1152868, “Activation of aldehyde dehydrogenase-2 reduces ischemic damage to the heart” (Science, 2008)
